In ChEMBL document CHEMBL4513216, “Probing the Open Global Health Chemical Diversity Library for Multistage-Active Starting Points for Next-Generation Antimalarials” (ACS Infect Dis, 2020):

Test: Toxicity liver stage against HepG2, at 10uM
Format: cell-based
Parameters: test concentration 10 uM, cell line HepG2-A16-CD81EGFP
Settings: human, HepG2-A16-CD81EGFP cells; read-out: INHIBITION
Method in brief: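 Uninfected HepG2-A16-CD81EGFP cells, 3 × 10^3 per well, 1536-well, plated on prespotted compound at 10 μM final, parasite-free screening media added to match infected plates; puromycin 10 μM positive, DMSO 0.5% negative; run in parallel with 48 h PbLuc assay at 37 °C, 5% CO2; viability by CellTiter-Glo luminescence, normalized to controls.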

Point of comparison: `c1ccc(CN2CCC3(CC2)CCN(Cc2cccs2)C3)nc1`, cytotoxicity at 10 µM 4.17%. Against it:
- CC(=O)Nc1nc2c(s1)CN(CC(=O)Nc1ccc(C)c(Cl)c1)CC2 — lower, -6.17%
- OCCn1nccc1C1CCN(Cc2nc(C3CC3)no2)CC1 — lower, -11.7%
- O=C(c1cccnc1)N1CCCC1c1nc(O)cc(-c2ccccn2)n1 (stereo not drawn) — lower, -5.91%
- CCOC(=O)C1CCN(C(=O)Cc2c(C)nc(C)[nH]c2=O)CC1 — higher, 16.6%
- COc1ccc(C(=O)CCc2nc(C3CC3)no2)cc1 — lower, -2.31%
- CCCc1nnnn1CC(=O)NCc1cccc(C)c1 — lower, -3.94%
- O=C1CC(C(=O)N2CCc3sccc3C2)CN1Cc1cccnc1 (stereo not drawn) — lower, -1.18%
- O=C1NCC[C@]12CN(Cc1ccco1)C[C@H]2c1ccccc1 — lower, -139%
- CN(C)CCNC(=O)c1ccccc1NC(=O)c1cc(Cl)ccc1Cl — lower, -1.02%
- CCCn1c(C)c(CC(=O)NCC(N)=O)c2c1CC(C)(C)CC2=O — lower, 2.03%
- CSCC(=O)N[C@H]1CC[C@H](Nc2nccc(-c3ccncc3)n2)C1 — higher, 11.8%
- Cc1ccc(-n2nnc(C(=O)Nc3cc(C)nn3C)c2C2CC2)cc1 — lower, 0.888%
- Cc1cccnc1N1CC2(CCN(Cc3cccnc3)C2)C1 — lower, -8.13%
- COc1ccc(F)cc1CSCC(=O)N(C)C1CC1 — lower, 0.611%
- c1nc2n(c1CN1CCCCC1)CCN(C1CCOC1)CC2 (stereo not drawn) — lower, -152%
- Cc1nn(C)c2nc(-c3ccccn3)nc(NC[C@@H]3CCCO3)c12 — higher, 7.49%
- Cc1cccc(OC2CCN(c3nccnc3C#N)CC2)n1 — lower, 1.1%
- CC1N(c2cnn(C)c2)C(=O)COC12CCN(Cc1ccco1)CC2 (stereo not drawn) — lower, 1.2%
- c1ccc(Cc2noc(CN3CCCCC3C3OCCO3)n2)cc1 (stereo not drawn) — lower, -2.62%
- O=C(NCCN1CCOCC1)c1scnc1Cl — lower, -2.09%
- O=C(CNCCn1cccn1)NCC1(c2ccccc2)CCCC1 — lower, -5.92%
- Cc1ccsc1CNC(=O)N(C)Cc1cnn(C)c1 — lower, -6.25%
- Cc1ccc2oc(SCC(N)=O)nc2n1 — higher, 9.65%
- COCCN(C)Cc1ccc(OC)c(OC(F)F)c1 — lower, -5.5%
- C[C@@H](O)CNC(=O)CCc1nc2cccnc2[nH]1 — lower, -6.9%
- Cc1nc2ccccc2nc1CN1CCOC(Cn2cccn2)C1 (stereo not drawn) — lower, 1.1%
- O=C(O)c1cn(CC2CCCN(c3ccc4ccccc4n3)C2)nn1 (stereo not drawn) — lower, -7.14%
- CCn1cnnc1C1CCN(C(=O)CCCOc2ccccc2)CC1 — lower, 0.927%
- COc1ncccc1C(=O)N1CCC(c2nnc(C3CC3)o2)CC1 — lower, 3.61%
- O=C(CSc1ccccc1Cl)NS(=O)(=O)c1ccc2c(c1)OCCO2 — lower, -10.7%
- O=C(O)c1nnn(-c2ccccc2)c1-c1ccncc1 — lower, 2.33%
- O=C(CSc1ccccc1)N1C[C@@H]2CC[C@H]1CN(Cc1ccncc1)C2 — lower, -0.143%
- O=S(=O)(c1cccc(Cl)c1)N1CCCC(Cn2cncn2)C1 (stereo not drawn) — lower, -7.21%
- CCOCCC(=O)NCc1ccnc(NC2CC2)c1 — lower, 0.545%
- COc1ccc(C(=O)NS(C)(=O)=O)cc1-c1ccccc1 — lower, -0.0142%
- COc1ccccc1-c1ncc(CN2CCC3(CCN(C)C3)CC2)cn1 — lower, 3.92%
- Cc1nc(C)c(C(=O)N2Cc3ccccc3OCC2CN(C)C)o1 (stereo not drawn) — lower, 2.2%
- CCCN1CCCn2nc(CNC(=O)CC(C)n3ccnc3C)cc2C1 (stereo not drawn) — lower, -9.4%
- Cc1cccc(C)c1OCC(=O)NS(=O)(=O)c1c(C)noc1C — lower, -2.28%
- Cc1n[nH]c(C)c1C1COCCN1C(=O)c1n[nH]c2ccccc12 (stereo not drawn) — lower, -3.63%
- CCCN1C[C@@H]2CC[C@H]1CN(C(=O)c1ccc(N(C)CCO)cc1)C2 — lower, -6.47%
- NC(=O)C(NC(=O)c1cc(Cl)c[nH]1)c1ccccc1 (stereo not drawn) — lower, -0.589%
- O=C(NCC1CCC1)c1ccc(-n2ccnc2)nn1 — lower, 2.18%
- CN1CCN(S(C)(=O)=O)Cc2cccnc21 — lower, -112%
- Cc1nonc1NC(=O)C1SCCc2ccccc21 (stereo not drawn) — lower, -3%
- O=C1CC2(CCCCC2)CC(=O)N1CC(O)COCc1ccc(Cl)cc1 (stereo not drawn) — lower, -1.04%
- CC(O)CN1CCN(C(=O)c2cc(Cl)cc3cccnc23)CC1 (stereo not drawn) — lower, -1.78%
- Cc1cc(O)nc(C2CCCNC2)n1 (stereo not drawn) — lower, -9.14%
- O=C(NCC1CCOCC1)[C@H]1C[C@@H]2CCN(Cc3ccncc3)C[C@@H]2O1 — lower, -14.1%
- COCCCNC(=O)Nc1ccc(OCc2noc(C3CC3)n2)cc1 — higher, 7.04%
- CC(C)(C)c1cn2nc(N3CCOC(Cn4cncn4)C3)sc2n1 (stereo not drawn) — lower, -2.63%
- COc1ccc2cnn(CC(=O)NC3CCCC3)c(=O)c2c1OC — lower, -2.86%
- Cn1nc(C(=O)NCc2cccc(Cn3ccnc3)c2)ccc1=O — higher, 8.53%
- CC(C)C(C)(C#N)NC(=O)Cn1cc(Cl)cn1 (stereo not drawn) — lower, 1.18%
- CN(C)CCOCC1CN(Cc2ccsc2)Cc2nnn(C)c21 (stereo not drawn) — higher, 14.1%
- COCCC(=O)N1CCCC2(CCN(c3ccccc3)C2=O)C1 (stereo not drawn) — lower, -1.66%
- CCN(CC)CCN(CC(C)C)c1cc(C(F)(F)F)nc2ncnn12 — lower, -5.39%
- CCC[C@@H]1CN(Cc2cc(C#N)n(C)c2C)C[C@H]1NS(C)(=O)=O — lower, -132%
- CCOCC1(CNCc2cc(O)c3cc(C)ccc3n2)CC1 — lower, -9.19%
- Cn1ccnc1CN1CCCC(CO)(CCc2ccccc2)C1 (stereo not drawn) — lower, -3.36%
- Cc1cc(N2CCN(Cc3ccccc3)CC(O)C2)nc(N)n1 (stereo not drawn) — lower, 1.06%
- Cc1cnc(C(=O)N2CC[C@@H]3CN(c4ncccn4)CCO[C@@H]3C2)cn1 — lower, -75.2%
- Oc1ccccc1-c1n[nH]c(C2CCCO2)n1 (stereo not drawn) — lower, -5.22%
- O=c1c(NCCO)c(N2CCN(c3ccccc3)CC2)c1=O — lower, -6.95%
- COc1c(CNCC(O)c2cccc(F)c2)c(C(C)C)nn1C (stereo not drawn) — lower, 2.31%
- COc1cc2cc(C(=O)O)n(C)c2cc1OC — lower, 1.03%
- Cc1ccccc1C(=O)NC[C@@H]1CCN(C(=O)C2(O)CCCC2)C[C@H]1O — lower, -38.7%
- Cc1ncsc1C(=O)OCCN1CCCc2ccccc21 — lower, 2.42%
- Cc1[nH]ncc1C(=O)N1CCCC1c1noc(C2CC2)n1 (stereo not drawn) — lower, -18.1%
- COc1cccc(C(=O)N2CCCC(C(=O)CCc3ccccc3)C2)c1 (stereo not drawn) — lower, -20%
- CN1CCCN(C(=O)NCCNc2ncccn2)CC1 — lower, -16.7%
- CCc1nnc2n1CCN(Cc1ncc(-c3ccc(F)cc3)o1)C2 — lower, -9.42%
- Cc1cc(C2CCCN(C(=O)c3ccc(OCC4CC4)nc3)C2)n[nH]1 (stereo not drawn) — lower, -12.9%
- COc1ccc(C(=O)Nc2ccc3c(c2)C(=O)NC3)cc1Br — lower, 3.53%
- O=C(c1ncc[nH]1)N1CCC(n2cc(-c3ccccn3)nn2)CC1 — higher, 4.95%
- COCCNC(=O)[C@H]1CN(Cc2sccc2C)C[C@H]2OCC[C@@H]12 — lower, 2.05%
- CNc1nc(CN2C[C@@H](NC(C)=O)[C@H](c3ccc(C)o3)C2)cs1 — lower, -42.4%
- Cc1nccc([C@@H]2C[C@@H]3CCN(Cc4c(C)noc4C)C[C@H]3O2)n1 — lower, -76.9%
- CSc1ccc(CNC2CCCc3c2cnn3C)cc1 (stereo not drawn) — lower, 0.684%
- CCn1nc(C)cc1C(=O)N1C[C@@H]2C[C@@H](C)O[C@@H]2C1 — higher, 5.53%
- CC1(C)CN=C(N2CCN(CC3CCOC3)CC2)S1 (stereo not drawn) — higher, 11.7%
- Cc1nc2cc(-c3nccn3C)nn2c(N2CCC(O)CC2)c1C — lower, -3.31%
